Reference: ChEMBL document CHEMBL1914356, “Maslinic acid derivatives induce significant apoptosis in b16f10 murine melanoma cells” (2011)
Activity calls are given as the source filed them. No cut-off for these calls is given here.

system: B16-F10; experiment: Induction of apoptosis in mouse B16F10 cells assessed as necrotic cells at 30 uM after 24 hrs using annexin V-FITC/propidium iodide staining by flow cytometry; format: functional
In short: (§1)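 B16-F10 cells grown in DMEM with 4 mM L-glutamine, 1 mM pyruvate, 4.5 g/L glucose and 10% FBS. 300,000 cells/well were plated, then treated in DMSO after 24 h. Vehicle and medium-alone controls were included. Cells were detached with EDTA-trypsin, PBS-washed and set at 1 × 10^6 cells/mL in binding buffer. Annexin V-FITC/PI staining ran 15 min at room temperature in the dark, followed by flow cytometry within 1 h.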

**Q.** `CC1(C)CC[C@]2(C(=O)OCc3ccccc3)CC[C@]3(C)C(=CC[C@@H]4[C@@]5(C)C[C@H](O)[C@H](O)C(C)(C)[C@@H]5CC[C@]43C)[C@@H]2C1` [BENZYL AUGUSTATE] was tested. Which Activity did it give?
**A.** <10%

**Q.** For `COC(=O)C12CCC(C)=C(/C=C\C3=C(C)CC[C@H]4C(C)(C)[C@@H](OC(C)=O)CC[C@]34C)[C@@H]1CC(C)(C)CC2` (single isomer, unassigned), which Activity is on record?
**A.** <10%

**Q.** For `CC1(C)CC[C@]2(C(=O)O)CC[C@]3(C)C(=CC[C@@H]4[C@@]5(C)C[C@@H](O)[C@H](O)C(C)(C)[C@@H]5CC[C@]43C)[C@@H]2C1` [MASLINIC ACID], which Activity is on record?
**A.** <10%

**Q.** How did the Activity turn out when `COC(=O)[C@]12CCC(C)(C)C[C@H]1C1=CC[C@@H]3[C@@]4(C)C[C@H](OC(C)=O)[C@@H](O)C(C)(C)[C@@H]4CC[C@@]3(C)[C@]1(C)CC2` was run?
**A.** <10%

**Q.** `CC1(C)CC[C@]2(C(=O)O)CC[C@]3(C)C(=CC[C@@H]4[C@@]5(C)CC(=O)[C@H](O)C(C)(C)[C@@H]5CC[C@]43C)[C@@H]2C1` was tested. Which Activity did it give?
**A.** <10%

**Q.** Which Activity does the source give for `COC(=O)[C@]12CCC(C)(C)C[C@H]1C1=CC[C@@H]3[C@@]4(C)C[C@@H](O)C(=O)[C@](C)(CO)[C@@H]4CC[C@@]3(C)[C@]1(C)CC2` here?
**A.** <10%

**Q.** How did the Activity turn out when `Cc1ccc(S(=O)(=O)OC[C@]23CCC(C)(C)C[C@H]2C2=CC[C@@H]4[C@@]5(C)C[C@H]6OC(C)(C)O[C@@H]6C(C)(C)[C@@H]5CC[C@@]4(C)[C@]2(C)CC3)cc1` was run?
**A.** <10%

**Q.** `CC1(C)CC[C@]2(CN=[N+]=[N-])CC[C@]3(C)C(=CC[C@@H]4[C@@]5(C)C[C@@H](O)[C@H](O)C(C)(C)[C@@H]5CC[C@]43C)[C@@H]2C1` was tested. Which Activity did it give?
**A.** <10%

**Q.** `C=C1C2CC3[C@@]4(C)CC[C@H](OC(C)=O)C(C)(C)C4CC[C@@]3(C)C2=CC[C@@]2(C(=O)OC)CCC(C)(C)CC12` (stereo partly drawn) was tested. Which Activity did it give?
**A.** <10%

**Q.** `C=C1CC[C@H]2C(C)(C)[C@@H](OC(C)=O)CC[C@]2(C)/C1=C/CC1=C(C)CCC2(C(=O)OC)CCC(C)(C)C[C@@H]12` (single isomer, unassigned) was tested. Which Activity did it give?
**A.** <10%

**Q.** How did the Activity turn out when `CC(=O)O[C@H]1CC[C@]2(C)[C@H]3C[C@H](OC(C)=O)[C@]45OC(=O)[C@@]6(CCC(C)(C)C[C@H]64)CC[C@@]5(C)[C@]3(C)CC[C@H]2C1(C)C` was run?
**A.** <10%

**Q.** How did the Activity turn out when `CC(=O)O[C@H]1CC[C@]2(C)[C@H]3C=C[C@]45OC(=O)[C@@]6(CCC(C)(C)C[C@H]64)CC[C@@]5(C)[C@]3(C)CC[C@H]2C1(C)C` was run?
**A.** <10%

**Q.** For `CC1(C)CC[C@]2(CO)CC[C@]3(C)C(=CC[C@@H]4[C@@]5(C)C[C@H](O)[C@H](O)C(C)(C)[C@@H]5CC[C@]43C)[C@@H]2C1`, which Activity is on record?
**A.** <10%

**Q.** For `CC1(C)CC[C@]2(CO)CC[C@]3(C)C(=CC[C@@H]4[C@@]5(C)C[C@@H](O)[C@H](O)C(C)(C)[C@@H]5CC[C@]43C)[C@@H]2C1`, which Activity is on record?
**A.** <10%

**Q.** How did the Activity turn out when `COC(=O)[C@]12CCC(C)(C)C[C@H]1[C@@](O)(/C=C\[C@@]13O[C@]1(C)CC[C@H]1C(C)(C)CCC[C@@]13C)[C@](C)(O)CC2` was run?
**A.** <10%

**Q.** How did the Activity turn out when `COC(=O)[C@]12CCC(C)(C)C[C@H]1[C@@](O)(/C=C\[C@@]13O[C@]1(C)CC[C@H]1C(C)(C)[C@@H](O)CC[C@@]13C)[C@](C)(O)CC2` was run?
**A.** <10%

**Q.** `C=C1CC[C@H]2C(C)(C)CCC[C@]2(C)/C1=C/CC1=C(C)CCC2(C(=O)OC)CCC(C)(C)C[C@@H]12` (single isomer, unassigned) was tested. Which Activity did it give?
**A.** <10%

**Q.** Which Activity does the source give for `CC1(C)CC[C@]2(C(=O)O)CC[C@]3(C)C(=CC[C@@H]4[C@@]5(C)C=C(O)C(=O)C(C)(C)[C@@H]5CC[C@]43C)[C@@H]2C1` here?
**A.** <10%

system: B16-F10; experiment: Induction of apoptosis in mouse B16F10 cells assessed as early/late apoptotic cells at 30 uM after 24 hrs using annexin V-FITC/propidium iodide staining by flow cytometry; format: functional; in short: as §1

**Q.** Which Activity does the source give for `CC1(C)CC[C@]2(C(=O)OCc3ccccc3)CC[C@]3(C)C(=CC[C@@H]4[C@@]5(C)C[C@H](O)[C@H](O)C(C)(C)[C@@H]5CC[C@]43C)[C@@H]2C1` [BENZYL AUGUSTATE] here?
**A.** 80%

**Q.** Which Activity does the source give for `CC1(C)CC[C@]2(C(=O)O)CC[C@]3(C)C(=CC[C@@H]4[C@@]5(C)CC(=O)[C@H](O)C(C)(C)[C@@H]5CC[C@]43C)[C@@H]2C1` here?
**A.** 80%

**Q.** With `CC1(C)CC[C@]2(C(=O)O)CC[C@]3(C)C(=CC[C@@H]4[C@@]5(C)C=C(O)C(=O)C(C)(C)[C@@H]5CC[C@]43C)[C@@H]2C1` as the compound, how does the Activity read?
**A.** 80%

system: B16-F10; experiment: Induction of apoptosis in mouse B16F10 cells at 30 uM after 24 hrs using annexin V-FITC/propidium iodide staining by flow cytometry; format: functional; in short: as §1

**Q.** Which Activity does the source give for `COC(=O)[C@]12CCC(C)(C)C[C@H]1C1=CC[C@@H]3[C@@]4(C)C[C@@H](O)C(=O)[C@](C)(CO)[C@@H]4CC[C@@]3(C)[C@]1(C)CC2` here?
**A.** 30%

**Q.** With `CC(=O)O[C@H]1CC[C@]2(C)[C@H]3C[C@H](OC(C)=O)[C@]45OC(=O)[C@@]6(CCC(C)(C)C[C@H]64)CC[C@@]5(C)[C@]3(C)CC[C@H]2C1(C)C` as the compound, how does the Activity read?
**A.** 30%

**Q.** For `COC(=O)[C@]12CCC(C)(C)C[C@H]1[C@@](O)(/C=C\[C@@]13O[C@]1(C)CC[C@H]1C(C)(C)[C@@H](O)CC[C@@]13C)[C@](C)(O)CC2`, which Activity is on record?
**A.** 30%

system: B16-F10; experiment: Induction of apoptosis in mouse B16F10 cells assessed as total apoptosis at 20 uM after 48 hrs using annexin V-FITC/propidium iodide staining by flow cytometry; format: functional, cell-based
In short: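 B16-F10 cells in DMEM/10% FBS were plated at 300,000 cells/well, then treated 24 h later, in duplicate, in DMSO at […] for 24 or 48 h. Vehicle and medium controls were included. Annexin V-FITC/PI staining ran 15 min at room temperature in the dark. Total apoptosis (early + late) was read by flow cytometry as mean ± SD from two independent experiments.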

**Q.** How did the Activity turn out when `CC1(C)CC[C@]2(C(=O)OCc3ccccc3)CC[C@]3(C)C(=CC[C@@H]4[C@@]5(C)C[C@H](O)[C@H](O)C(C)(C)[C@@H]5CC[C@]43C)[C@@H]2C1` [BENZYL AUGUSTATE] was run?
**A.** Active

**Q.** Which Activity does the source give for `CC1(C)CC[C@]2(C(=O)O)CC[C@]3(C)C(=CC[C@@H]4[C@@]5(C)CC(=O)[C@H](O)C(C)(C)[C@@H]5CC[C@]43C)[C@@H]2C1` here?
**A.** Active

**Q.** How did the Activity turn out when `CC1(C)CC[C@]2(C(=O)O)CC[C@]3(C)C(=CC[C@@H]4[C@@]5(C)C[C@@H](O)[C@H](O)C(C)(C)[C@@H]5CC[C@]43C)[C@@H]2C1` was run?
**A.** Active

**Q.** How did the Activity turn out when `CC1(C)CC[C@]2(C(=O)O)CC[C@]3(C)C(=CC[C@@H]4[C@@]5(C)C=C(O)C(=O)C(C)(C)[C@@H]5CC[C@]43C)[C@@H]2C1` was run?
**A.** Active
